This is an account of results in ChEMBL document CHEMBL4257481, “Synthesis and radioprotective effects of novel benzyl naphthyl sulfoxide (sulfone) derivatives transformed from Ex-RAD” (Medchemcomm, 2018).

In data set [1] the test system is Mus musculus. The data set can be described thus: Radioprotective activity against 60Co gamma-irradiation-induced toxicity in C57/BL mouse assessed as survival rate at 300 mg/kg, sc administered 15 mins and 24 hrs prior to irradiation and measured over 30 days post irradiation (reference value: 50%). The class given is functional. The settings on record: light or radiation study.

Data set [2] relates to HUVEC. As to the kind of experiment: Radioprotective activity against 60Co gamma-irradiation-mediated cytotoxicity in HUVEC assessed as survival rate at 20 uM preincubated for 24 hrs followed by gamma-irradiation and measured after 4 days by MTS assay relative to control. The class given is functional. The settings on record: Homo sapiens, light or radiation study, read-out: Survival. In a few lines: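 HUVECs in RPMI-1640 with 10% FBS, seeded 4000 cells per mL. After 24 h, exposed to compound from a 100 mM DMSO stock (final 20 µM) for 24 h. Then ⁶⁰Co γ-irradiated at 8.0 Gy, 0.93 Gy min⁻¹, and cultured 4 days with medium changes. MTS added for 3 h at 37 °C and A492 read. Survival calculated relative to non-irradiated cells; mean of three independent experiments.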
(Formazan colour is commonly taken as a measure of viable cells.)

In data set [3] the test system is HUVEC. As to the kind of experiment: Radioprotective activity against 60Co gamma-irradiation-mediated cytotoxicity in HUVEC assessed as increase in survival rate at 40 uM preincubated for 24 hrs followed by gamma-irradiation and measured after 4 days by MTS assay relative to control. Format: functional, cell-based. The settings on record: Homo sapiens. The gist of the method: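 HUVECs seeded at 4000 cells/mL in RPMI-1640 with 10% FBS. After 24 h, compound added at 40 µM (diluted from 100 mM DMSO stock) for 24 h, then 8.0 Gy 60Co γ at 0.93 Gy/min. Cells grown 4 days with medium changed every 2 days, then MTS for 3 h at 37 °C and A492 read. Survival = blank-corrected OD relative to unirradiated cells; mean of three experiments.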

Data set [4] relates to Mus musculus. The data set can be described thus: Radioprotective activity against 60Co gamma-irradiation-induced toxicity in C57/BL mouse assessed as survival rate at 5 mg/kg, ig administered 24 hrs prior to irradiation and measured over 30 days post irradiation (reference value: 50%). The settings on record: light or radiation study, po. The class given is functional.
In data set [5] the test system is HUVEC. The data set can be described thus: Cytotoxicity against HUVEC at 100 uM after 24 hrs by MTS assay. The class given is cell-based. The settings on record: human. In a few lines: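 HUVECs grown in RPMI-1640 with 10% FBS and penicillin/streptomycin, pH 7.2, 37 °C, 5% CO2, then trypsinized at 80% confluence. Compound exposure at 100 µM, with viability read by MTS tetrazolium assay.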

Data set [6] concerns HUVEC. As to the kind of experiment: Radioprotective activity against 60Co gamma-irradiation-induced DNA damage in HUVEC after 24 hrs by comet assay. The class given is functional, cell-based. The settings on record: Homo sapiens. In a few lines:
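HUVECs (RPMI-1640, 10% FBS) incubated with compound 24 h, then given 6.0 Gy 60Co γ at 0.93 Gy/min. At 24 h post-irradiation, cells (1 × 10^5/mL) were embedded in comet agarose and lysed 30 min at 4 °C. Alkaline unwinding (300 mM NaOH, 1 mM EDTA, pH > 13) ran 30 min, then electrophoresis at 1.0 V/cm, 20 min. Vista green stain; tail length (µm) of 50 comets/slide; three repeats.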

Data set [7] relates to Mus musculus. The data set can be described thus: Radioprotective activity against 60Co gamma-irradiation-induced toxicity in C57/BL mouse assessed as survival rate at 300 mg/kg, ip administered 15 mins and 24 hrs prior to irradiation and measured over 30 days post irradiation (reference value: 50%). Format: functional. The settings on record: light or radiation study.
Data set [8] has as its system Mus musculus. The data set can be described thus: Radioprotective activity against 60Co gamma-irradiation-induced body weight loss in C57/BL mouse assessed as increase in body weight at 300 mg/kg, ip administered 15 mins and 24 hrs prior to irradiation and measured over 10 to 30 days post irradiation. Format: functional, organism-based.

Active and inactive are the calls of the source. No cut-off for these calls is given here.

Turning to `O=C(O)c1ccc(/C=C/S(=O)(=O)Cc2ccc(Cl)cc2)cc1` [RECILISIB SODIUM], in data set [1], the survival at 300 mg/kg came out at 60%. In data set [2], the viability at 20 µM turned out to be 57.5%. Also, in data set [3], the result was Active.
`C#C[C@]1(O)[C@H](O)C[C@H]2[C@@H]3CCc4cc(OC5CCCC5)ccc4[C@H]3CC[C@@]21C` [NYLESTRIOL]: the survival at 5 mg/kg in data set [4] was found to be 100%.
`[O-][S+](Cc1ccccc1F)c1ccc2cc(Br)ccc2c1` (centres undefined): in data set [2], the viability at 20 µM stood at 51.3%. In addition, the result in data set [3] was Active. Moreover, in data set [5], the Activity entry is on record as “Non-Toxic”.
For `O=S(=O)(Cc1ccccc1F)c1ccc2cc(Br)ccc2c1` the same measures were 52.4%, “Active” and “Non-Toxic”.
For `[O-][S+](Cc1cccc(Cl)c1)c1ccc2cc(Br)ccc2c1` (centres undefined) the same measures were 55.1%, “Active” and “Non-Toxic”.
The like results for `[O-][S+](Cc1ccc(Cl)cc1)c1ccc2ccccc2c1` (centres undefined) were, in that order, 57.2%, “Active” and “Non-Toxic”.
On to `O=S(=O)(Cc1ccccc1Cl)c1ccc2cc(Br)ccc2c1`, for which the viability at 20 µM in data set [2] turned out to be 56.7%. The result in data set [3] was Active. Besides, the Activity entry in data set [5] is recorded as “Non-Toxic”.
As to `[O-][S+](Cc1ccc(F)cc1)c1ccc2ccccc2c1` (centres undefined), the viability at 20 µM in data set [2] amounted to 52%. The outcome in data set [3] was Active. Besides, the Activity entry in data set [5] was “Non-Toxic”.
As to `[O-][S+](Cc1ccc(F)cc1)c1ccc2cc(Br)ccc2c1` (centres undefined), the outcome in data set [6], in data set [3] and in data set [8] was Active. Moreover, the survival at 300 mg/kg in data set [7] turned out to be 100%. In addition, the viability at 20 µM in data set [2] was 77.2%. Further, the Activity result in data set [5] is reported as “Non-Toxic”.
Consider `[O-][S+](Cc1ccc(Br)cc1)c1ccc2ccccc2c1` (centres undefined), for which the viability at 20 µM in data set [2] amounted to 59.3%. Further, the result in data set [3] was Active. In addition, the Activity result in data set [5] is recorded as “Non-Toxic”.
The like results for `O=S(=O)(Cc1ccc(Br)cc1)c1ccc2cc(Br)ccc2c1` were, in that order, 53.1%, “Active” and “Non-Toxic”.
